Measured values from ChEMBL document CHEMBL3813671, “Unexpected Discovery of Dichloroacetate Derived Adenosine Triphosphate Competitors Targeting Pyruvate Dehydrogenase Kinase To Inhibit Cancer Proliferation” (J Med Chem, 2016).
Activity calls are given as the source filed them. No cut-off for these calls is given here.

Columns and labels:
[1] = target: T1, [Pyruvate dehydrogenase (acetyl-transferring)] kinase isozyme 1, mitochondrial (Homo sapiens, UniProt Q15118); assay: Inhibition of PDK1 in human MCF7 cells assessed as increase in oxygen consumption rate at 20 uM after 12 hrs; type: cell-based
Procedure, shortened: (§1)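 MCF-7 cells at 2.7×10⁴ cells/well in XF24 plates, attached, then grown 24 h at 37 °C in 5% CO2. Treated 12 h at 5, 10 or 20 µM, rinsed into glycolysis stress-test medium and held 1 h at 37 °C without CO2. OCR, ECAR and PPR then measured on a Seahorse XFe24 analyser. Significance P < 0.05 versus untreated control.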

[2] = target: T1, [Pyruvate dehydrogenase (acetyl-transferring)] kinase isozyme 1, mitochondrial; assay: Inhibition of PDK1 in human MCF7 cells assessed as decrease in extracellular acidification rate at 20 uM after 12 hrs; type: cell-based; procedure, shortened: as §1
[3] = target: T1, [Pyruvate dehydrogenase (acetyl-transferring)] kinase isozyme 1, mitochondrial; assay: Inhibition of PDK1 in human MCF7 cells assessed as decrease in proton production rate at 20 uM after 12 hrs; type: cell-based; procedure, shortened: as §1
[4] = target: T1, [Pyruvate dehydrogenase (acetyl-transferring)] kinase isozyme 1, mitochondrial; assay: Inhibition of PDK1 in human MCF7 cells assessed as increase in ratio of oxygen consumption rate to extracellular acidification rate at 20 uM after 12 hrs; type: cell-based; procedure, shortened: as §1
MCF7 [5] = assay: Reversal of hyperpolarized mitochondrial membrane potential in human MCF7 cells assessed as cells with vital and intact mitochondrial membranes at 20 uM after 12 hrs by JC1 staining-based flow cytometric analysis; type: functional
Procedure, shortened: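 MCF-7 cells treated 12 h (5, 10 or 20 µM), then stained with JC-1. Depolarization read as the ratio of green J-monomer to red J-aggregate fluorescence.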

MCF7 [6] = assay: Induction of mitochondrial membrane potential depolarization in human MCF7 cells at 60 uM after 12 hrs by TMRM staining-based assay; type: functional, cell-based
A549 [7] = assay: Cytotoxicity against human A549 cells assessed as growth inhibition after 72 hrs by MTT assay; type: functional, cell-based; settings: A549, 72 h
MCF7 [8] = assay: Cytotoxicity against human MCF7 cells assessed as growth inhibition after 72 hrs by MTT assay; type: functional, cell-based; settings: MCF7, 72 h
[9] = Cytotoxicity against human MCF10A cells assessed as growth inhibition at 10 uM after 72 hrs by MTT assay relative to control; type: cell-based, MCF-10A; settings: read-out: GI
[10] = Cytotoxicity against human MCF10A cells assessed as growth inhibition at 40 uM after 72 hrs by MTT assay relative to control; type: cell-based, MCF-10A; settings: read-out: GI
A549 [11] = assay: Cytotoxicity against human A549 cells assessed as growth inhibition at 40 uM after 72 hrs by MTT assay relative to control; type: functional, cell-based
MCF7 [12] = assay: Cytotoxicity against human MCF7 cells assessed as growth inhibition at 40 uM after 72 hrs by MTT assay relative to control; type: functional, cell-based
MCF7 [13] = assay: Induction of apoptosis in human MCF7 assessed as early apoptotic cells at 20 uM after 10 hrs by FITC-annexin V/propidium iodide staining-based flow cytometric analysis (reference value: 2.38%); type: functional
MCF7 [14] = assay: Induction of apoptosis in human MCF7 assessed as late apoptotic cells at 20 uM after 10 hrs by FITC-annexin V/propidium iodide staining-based flow cytometric analysis (reference value: 1.95%); type: functional
MCF7 [15] = assay: Induction of apoptosis in human MCF7 assessed as necrotic cells at 20 uM after 10 hrs by FITC-annexin V/propidium iodide staining-based flow cytometric analysis (reference value: 1.86%); type: functional
MCF7 [16] = assay: Induction of apoptosis in human MCF7 assessed as viable cells at 20 uM after 10 hrs by FITC-annexin V/propidium iodide staining-based flow cytometric analysis (reference value: 93.8%); type: functional; settings: MCF7, 10 h, read-out: Activity
A549 [17] = assay: Cytotoxicity against human A549 cells assessed as growth inhibition at 40 uM after 72 hrs by IncuCyte Zoom live cells imaging method; type: functional, cell-based
[18] = target: T1, [Pyruvate dehydrogenase (acetyl-transferring)] kinase isozyme 1, mitochondrial; assay: Inhibition of recombinant N-terminal 6xHis-SUMO-tagged human PDK1 (29 to 436 residues) expressed in Escherichia coli BL-21 assessed as phosphorylation of RYHGHSMSDP at 50 uM after 30 mins by Kinase-Glo luminescent assay
Sus scrofa [19] = organism: Sus scrofa; assay: Activation of pig heart PDC assessed as production of NADH at 50 uM in presence of ATP
Procedure, shortened: (§2)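 Pig heart PDC (80 µg/ml, carrying intrinsic PDK activity) preincubated 40 min at 37 °C in Mops pH 7.20 buffer with NaF, acetyl-CoA, NADH and DTT. Kinase step 3 min at 37 °C with 55 µM ADP and 100 µM ATP, or no ATP. Stopped with ADP/pyruvate. Residual PDC activity then read as NADH formation at 340 nm, 37 °C, in Tris pH 7.8 with TPP, NAD+, pyruvate and CoA.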

Sus scrofa [20] = organism: Sus scrofa; assay: Activation of pig heart PDC assessed as production of NADH at 50 uM in absence of ATP; procedure, shortened: as §2
[21] = target: T1, [Pyruvate dehydrogenase (acetyl-transferring)] kinase isozyme 1, mitochondrial; assay: Inhibition of recombinant N-terminal 6xHis-SUMO-tagged human PDK1 (29 to 436 residues) expressed in Escherichia coli BL-21 assessed as activation of PDC at 50 uM
[22] = target: T1, [Pyruvate dehydrogenase (acetyl-transferring)] kinase isozyme 1, mitochondrial; assay: Inhibition of recombinant N-terminal 6xHis-SUMO-tagged human PDK1 (29 to 436 residues) expressed in Escherichia coli BL-21 assessed as suppression of PDC phosphorylation at S293 at 50 uM after 30 mins by Western blot method
[23] = target: T1, [Pyruvate dehydrogenase (acetyl-transferring)] kinase isozyme 1, mitochondrial; assay: Inhibition of PDK1 in human MCF7 cells assessed as decrease in lactate production at 20 uM after 12 hrs
MCF7 [24] = assay: Reversal of hyperpolarized mitochondrial membrane potential in human MCF7 cells assessed as cells with vital and intact mitochondrial membranes at 10 mM after 12 hrs by JC1 staining-based flow cytometric analysis; type: functional
Procedure, shortened: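 MCF-7 treated 12 h, then stained with JC-1. Mitochondrial potential read as the ratio of green J-monomer to red J-aggregate fluorescence, where a higher ratio marks depolarization. P < 0.05 computed against the […] DCA-treated group.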

[25] = Cytotoxicity against human MCF10A cells assessed as growth inhibition at 20 uM after 72 hrs by MTT assay relative to control; type: cell-based, MCF-10A; settings: read-out: GI
[26] = Cytotoxicity against human MCF10A cells assessed as growth inhibition at 10 mM after 72 hrs by MTT assay relative to control; type: cell-based, MCF-10A; settings: read-out: GI
MCF7 [27] = assay: Induction of apoptosis in human MCF7 assessed as early apoptotic cells at 10 mM after 10 hrs by FITC-annexin V/propidium iodide staining-based flow cytometric analysis (reference value: 2.38%); type: functional
MCF7 [28] = assay: Induction of apoptosis in human MCF7 assessed as late apoptotic cells at 10 mM after 10 hrs by FITC-annexin V/propidium iodide staining-based flow cytometric analysis (reference value: 1.95%); type: functional
MCF7 [29] = assay: Induction of apoptosis in human MCF7 assessed as necrotic cells at 10 mM after 10 hrs by FITC-annexin V/propidium iodide staining-based flow cytometric analysis (reference value: 1.86%); type: functional
MCF7 [30] = assay: Induction of apoptosis in human MCF7 assessed as viable cells at 10 mM after 10 hrs by FITC-annexin V/propidium iodide staining-based flow cytometric analysis (reference value: 93.8%); type: functional; settings: MCF7, 10 h, read-out: Activity
Sus scrofa [31] = organism: Sus scrofa; assay: Activation of pig heart PDC assessed as production of NADH at 10 mM in presence of ATP
Procedure, shortened: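 Pig PDC with its intrinsic PDKs preincubated 40 min at 37 °C at 80 µg/ml in Mops buffer pH 7.20 with acetyl-CoA, NADH, NaF. Kinase step run 3 min at 37 °C after 2.2-fold dilution into buffer with 55 µM ADP and 100 µM ATP, stopped with ADP/pyruvate. Residual PDC activity read as NADH at 340 nm in Tris pH 7.8 with NAD+, pyruvate, CoA, thiamine pyrophosphate.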

[32] = target: T1, [Pyruvate dehydrogenase (acetyl-transferring)] kinase isozyme 1, mitochondrial; settings: MCF7, 10 mM
[33] = target: T1, [Pyruvate dehydrogenase (acetyl-transferring)] kinase isozyme 1, mitochondrial; settings: MCF7, 10 mM; remark: listed apart in the source
[34] = target: T1, [Pyruvate dehydrogenase (acetyl-transferring)] kinase isozyme 1, mitochondrial; settings: MCF7, 10 mM; remark: listed apart in the source
[35] = target: T1, [Pyruvate dehydrogenase (acetyl-transferring)] kinase isozyme 1, mitochondrial; settings: MCF7, 10 mM; remark: listed apart in the source
[36] = target: T1, [Pyruvate dehydrogenase (acetyl-transferring)] kinase isozyme 1, mitochondrial; settings: MCF7, 10 mM; remark: listed apart in the source
MCF7 [37] = assay: Cytotoxicity against human MCF7 cells assessed as growth inhibition at 40 uM after 72 hrs by IncuCyte Zoom live cells imaging method; type: functional, cell-based

| SMILES | inhibition [1] | inhibition [2] | inhibition [3] | inhibition [4] | Activity (MCF7 [5]) [%] | Activity (MCF7 [6]) | IC50 (A549 [7]) [µM] | IC50 (MCF7 [8]) [µM] | inhibition at 72 h, 10 µM [9] [%] | inhibition at 72 h, 40 µM [10] [%] | growth inhibition (GI) (A549 [11]) | growth inhibition (GI) (MCF7 [12]) | Activity (MCF7 [13]) [%] | Activity (MCF7 [14]) [%] | Activity (MCF7 [15]) [%] | viability at 20 µM (MCF7 [16]) [%] | inhibition [18] | Activity (Sus scrofa [19]) | Activity (Sus scrofa [20]) | inhibition [21] | other results |
| --- | --- | --- | --- | --- | --- | --- | --- | --- | --- | --- | --- | --- | --- | --- | --- | --- | --- | --- | --- | --- | --- |
| Cc1nc(Cl)c(NC(=O)C(Cl)Cl)c(Cl)n1 | Active | Active | Active | Active | 68.6 | Active | 26 | 22.9 | 7.57 | 41.6 | Active | Active | 4.43 | 9.87 | 2.7 | 83 | Active | inactive | Active | Active | growth inhibition (GI) (A549 [17]): Active; inhibition [22]: Active; inhibition [23]: Active |
| O=C([O-])C(Cl)Cl.[Na+] [SODIUM DICHLOROACETATE] | – | – | – | – | 77.7 | – | 23600 | 12400 | – | – | – | – | – | – | – | – | – | – | – | – | Activity (MCF7 [24]): 69%; inhibition at 72 h, 20 µM [25]: 3.42%; inhibition at 72 h, 10000 µM [26]: 41.1%; Activity (MCF7 [27]): 3.64%; Activity (MCF7 [28]): 9.94%; Activity (MCF7 [29]): 3.09%; viability at 10000 µM (MCF7 [30]): 83.3%; Activity (Sus scrofa [31]): Active; inhibition [32]: Active; inhibition [33]: Active; inhibition [34]: Active; inhibition [35]: Active; inhibition [36]: Active |
| O=C(Nc1c(Cl)ncnc1Cl)C(Cl)Cl | Active | Active | Active | Active | 60.1 | Active | 28.4 | 19.3 | 4.91 | 42.4 | Active | Active | 4.84 | 10.6 | 3.91 | 80.7 | Active | inactive | Active | Active | growth inhibition (GI) (MCF7 [37]): Active; inhibition [22]: Active; inhibition [23]: Active |
